Laboratory results: the RNAGym collection of RNA variant scans (doi:10.1126/science.aae0568)
This sample holds only a part of the variants without activity.

B1: tRNA (parent)
chain: GUUCCGUUGGCGUAAUGGUAACGCGUCUCCCUCCUAAGGAGAAGACUGCGGGUUCGAGUCCCGUACGGAACG

Variants of: B1
Assay: yeast fitness relative to wild type (ratio to wild type); higher = fitter; tRNA-Arg(CCU), competitive growth, 37 C, YPD
Summary of the method: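 Variants of the tRNA-Arg(CCU) gene, chemically synthesised with a 3% per-site mutation rate at 69 sites, were placed at the native genomic locus in Saccharomyces cerevisiae. The pooled strains were competed in YPD at 37°C for 24 hours in six parallel replicates. Gene amplicons from the start population and from each end population were read by 100-nucleotide paired-end sequencing. Darwinian fitness relative to wild type came from changes in genotype frequencies; genotypes needed ≥ 100 starting reads, and estimates < 0.5 were set to 0.5.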
For GUUCCGUUGGUGUAAUGGUAACGCGUCUCCCUCCAAAAGAGAAGACUGCGGGUUAGAGUCGCGUACGGAACG, the yeast fitness was at most 0.5. Variant GUUCCGUUGGUGUAAUGGUAACGCGUCUCCCUCCUAAGGAGAAGACCGCGCGUUCGAGUCCCGUACGGAGCG has a yeast fitness of 0.669. GUUCCGUUGGUGUAAUGGUAACGCGUCACCCUCCUAAGGAGAAGACUGCGGGUCCGAGUCCCGUACGGAACG showed a yeast fitness of at most 0.5. Work on GUUCCGUUGGUGUAAUGGUAACGCGGCUCCCUCCUAAGGAGACGACUGCGGGCUCGAGUCCCGUAUGGACCG yielded a yeast fitness of 0.504. Variant GUUCCGUUGGUGUAAUGGUAACGCGUCCGCCUCCUAAGCAGAAGACUGCGGGUUCGAGUCCCGUACGGAACG has a yeast fitness of at most 0.5. With GUUCCGUUGGUGUAAUGGUAACGCGUCUCCCUCCUAAGGAGAAGACCGCGGGUUCGAGUCCCGUACAGAACG the yeast fitness was 0.783. GUUCCGUUGGUGUAAUGGUAACGCGUCUCCCGCCUAAGGAGAAGACUGCGGGUUCGAGCCCCGUACGGAACG showed a yeast fitness of at most 0.5. For GUUCCGUUGGUGUAAUGGAAACGCGUCUCGCUCCUAAGGAGAAGACUGCGGGUUCGAGUCCCGUACGAAACG, the yeast fitness was at most 0.5. In the case of GUUCCGUUGGUGUAAUGGUAACGCGUCUCCCUCCUAAGGAGAAGACUGCGGGUUCGAGACCCGUAGGGAACG, the yeast fitness is reported as at most 0.5. With GUUCCGUUGGUGUAAUGGAAACGCGUCUUGCUCCUAAGGAGAAGACUGCGGGUUCGAGUCCCGUACGGAACG the yeast fitness was at most 0.5. Work on GUUCCGUUGGUGUAAUGGUAACGCGACUCCGUCCUAUGGAGAAGACUGCGGGUUCGAGUCCCGUACGGAACG yielded a yeast fitness of at most 0.5. GUUCCGUUGGUGUAAUGGAAACGCGUCUCCCUCCUAAGGAGAAGACUGCGGGUUCGAGUCUCGUACGAAACG gave a yeast fitness of at most 0.5. For GUUCCGUUGGUGUAAUGGUAACGCGUCUCCCCCCUAAGGAGAAGACUGCGGGUUCGAGUCCCGUACGGAACG, the yeast fitness was 0.933. Variant GUUCCGUUGGUGUAAUGGUAACGCGUCUCCCACCUAAGGAGAAGACUGCGGGUUCGAGUCCCGUACGGAACG has a yeast fitness of 0.772. GUUCCGUUGGUGUAAUGGUAACGCGCCUCCCUCCUAAGGAGAAGACAGCGGGUUCGAGUCCCGAACGGAACG showed a yeast fitness of at most 0.5. Variant GUUCCGUUGGUGUAAUGGUAACGCGUCUCCCACCUAAGGAGCAGACUGCGGGUUCGAGUCCCGUACGGAACG has a yeast fitness of 0.545. Variant GUUCCGUUGGUGUAAUGGUAACGCGUCUCCCUCCUAAGGAGAAGACUGCGGGGUCGAGUCCCGUACGGAACG has a yeast fitness of 0.608. GUUCCGUUGGUGUAAUGGUAACGCGUCUCCCUCCUAAGGAGAAGACUGCGGGAUCGAGUCCCGUACGGAACG showed a yeast fitness of 0.751. GUUCCGUUGGUGUAAUGGUAACGCGUCUCCCUCCUAAGGAGAAGACUGCGGGUUCGAGGCCCGUACGGAACG gave a yeast fitness of 0.786. GUUCCGUUGGUGUAAUGGUAACGCGUCUCCCUCCUAAGGAGAAGACUGCGGGUUCGAGCCCCGUACGGAACG showed a yeast fitness of 0.937. GUUCCGUUGGUGUAAUGGUAACGCGUCCCGCUCCUAAGGAGAAGACUGGGGGUUCGAGUCCCGUACGGAACG gave a yeast fitness of at most 0.5. In the case of GUUCCGUUGGUGUAAUGGUAACGCGUCUCCCUCCAAAAGAGAAGACUGCGGAUUCCAGUCCCGUACGGAACG, the yeast fitness is reported as at most 0.5. Work on GUUCCGUUGGUGUAAUGGGAACGCGUUUCCCUCCUAAGGAGAAGACUACGGGUUCGAGUCCCGUAUGGAACG yielded a yeast fitness of at most 0.5. In the case of GUUCCGUUGGUGUAAUGGUAACGCGACUCCCUUCUAAGGAGAAGACUGCGGGCUCGAGUCCCGUACGGAACG, the yeast fitness is reported as at most 0.5. For GUUCCGUUGGCAUCAUGGUAACGCGUCUCCCUCCUAAGGAGAAGACUGCGGGUUCGAGUCCCGUACGGAACG, the yeast fitness was 0.796. With GUUCCGUUGGUGUAAUGGUAACGCGGCCCCCUCCUAAGGAGAAGACUGAGGGUUCGACUCCUGUACGGAACG the yeast fitness was 0.527. With GUUCCGUUGGUGUAAUGGUAACGCGUCUCCCUCCAAAAGAGAAGACUGCGGGUUCGAGUCCCGUACGGAACG the yeast fitness was 0.51. GUUCCGUUGGUGUAAUGGUAACGCGUCAUCCUCCUAAGGAGAAGACUGCGGGUUCGAGUCCCGUACGGAACG showed a yeast fitness of 0.93. In the case of GUUCCGUUGGUGUAAUGGUAACGCGUCUCCCACAUAAGGAGACGACUGCGGGUUCGAGUCUCGUACGAAACG, the yeast fitness is reported as at most 0.5. With GUUCCGUUGGUGUAAUGGUAACGCGUCUCCCUCCUAAGGAGAAGACUGCGGGUUCGAGACCCGGACGGAACG the yeast fitness was at most 0.5. With GUUCCGUUGGUGUAAUGGUAACGCGUCCGCCUCCUAAGGAGAAGACUGCGGGUUCGAGUCCCGUACGGAACG the yeast fitness was 0.541. With GUUCCGUUGGUGUAAUGGUAACGCGUCUCCCUCCCUAGGAGAAGAUUGCGGGUUCGAGUCCCGUACGGAACG the yeast fitness was 0.75. Variant GUUCCGUUGGUGUAAUGGUAACGCGUCUCCCUCCGAAGGAGAAGACAACGGGUUCGAGUCCCGUUCGGAACG has a yeast fitness of at most 0.5. Variant GUUCCGUUGGUGUAAUGGAAACGCGUCUCCCUCCUAAGGAAAAGACUGCGGGUUCGAGUCCCGUUCGGAACG has a yeast fitness of at most 0.5. In the case of GUUCCGUUGGUGUAAUGGUAACGCGUCCCCCGCCUAAGGAGAAGACUGCGGGUUCGAGUCCCGUACGGAUCG, the yeast fitness is reported as at most 0.5. In the case of GUUCCGUUGGUGUAAUGGGAACGCGUCUCCCUCCUAAGGAGAAGACUGCGCGUUCGAGUCGCGUACGGAACG, the yeast fitness is reported as at most 0.5. With GUUCCGUUGGUGUAAUGGUAACGCGUCUCCCACCUAAGGAGAAGACUGCAAGUUCCAGUCGCGUACGGAACG the yeast fitness was at most 0.5. With GUUCCGUUGGUGUAAUGGGAACGCGUCUCCCUCCUAAGGAGAAGACUGCGCGUUCGAGUCCCGUAAGGAACG the yeast fitness was 0.578.
